Assay results: ChEMBL document CHEMBL1156827, “Benzimidazole derivatives as new serotonin 5-HT6 receptor antagonists. Molecular mechanisms of receptor inactivation” (J Med Chem, 2010)
pKi: −log10 of the molar value. Active and inactive are the calls of the source. No cut-off for these calls is given here.

Legend:
[1] = target: 5-hydroxytryptamine receptor 7 (Homo sapiens, UniProt P34969); experiment: Displacement of [3H]LSD from human 5HT7 receptor expressed in HEK293 cells by liquid scintillation counting; format: cell-based
Procedure, shortened: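 Purchased HEK-293 membranes expressing h5-HT7R were incubated with 3 nM [³H]LSD for 120 min at 27 °C. Buffer: 50 mM Tris-HCl, 10 mM MgSO4, 0.5 mM EDTA, pH 7.4. Nonspecific binding was defined with 25 μM clozapine. Samples were filtered onto 0.3% PEI-soaked filters, washed with ice-cold Tris, and counted by scintillation. Ki was derived from IC50 by Cheng-Prusoff.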

[2] = target: T1, 5-hydroxytryptamine receptor 6 (Homo sapiens, UniProt P50406); experiment: Displacement of [3H]LSD from human 5HT6 receptor expressed in HEK293 cells by liquid scintillation counting; format: cell-based
Procedure, shortened: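 Buffer: 50 mM Tris-HCl, 10 mM MgCl2, 0.5 mM EDTA, pH 7.4. Nonspecific binding was defined with 500 μM serotonin. Samples were filtered onto 0.5% PEI-soaked filters, washed with ice-cold Tris, and counted by scintillation. Screening was at 10^-6 M; six-point curves were run if displacement exceeded 50%. Ki by Cheng-Prusoff, 2-4 experiments.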

[3] = target: T1, 5-hydroxytryptamine receptor 6; experiment: Agonist activity at human 5HT6 receptor expressed in COS7 cells assessed as stimulation of cAMP accumulation by HTRF assay; format: functional, cell-based; conditions: COS-7
Procedure, shortened: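 COS-7 cells transfected with human 5-HT6R cDNA, seeded 100000 cells/well, stimulated 24 h post-transfection for 10 min at 37 °C with each tested compound without 5-HT (agonist mode). cAMP quantified by HTRF; activity expressed as percentage of maximal effect obtained with serotonin alone. Three independent experiments in triplicate.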

[4] = target: T1, 5-hydroxytryptamine receptor 6; experiment: Antagonist activity at human 5HT6 receptor expressed in COS7 cells assessed as inhibition of serotonin-induced cAMP accumulation by HTRF assay; format: functional, cell-based, COS-7
Procedure, shortened: (§1)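 COS-7 cells were transfected with wild-type or mutant receptor cDNA and seeded at 100000 cells/well. At 24 h post-transfection, cells were stimulated for 10 min at 37 °C with eight concentrations of test ligand plus 100 μM 5-HT. cAMP was read by HTRF. Three independent experiments in triplicate, mean ± SEM.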

[5] = target: 5-hydroxytryptamine receptor 6 (Mus musculus, UniProt Q9R1C8, F287A); experiment: Antagonist activity at mouse 5HT6 receptor F6.52A mutant expressed in COS7 cells assessed as inhibition of serotonin-induced cAMP accumulation by HTRF assay; format: functional, cell-based, COS-7
Procedure, shortened: as §1, with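 “HTRF. […]” for “HTRF.”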

[6] = target: 5-hydroxytryptamine receptor 6 (Mus musculus, UniProt Q9R1C8, C110A); experiment: Antagonist activity at mouse 5HT6 receptor C3.36A mutant expressed in COS7 cells assessed as inhibition of serotonin-induced cAMP accumulation by HTRF assay; format: functional, cell-based, COS-7; procedure, shortened: as §1
[7] = Antagonist activity at mouse 5HT6 receptor N6.55A mutant expressed in COS7 cells assessed as inhibition of serotonin-induced cAMP accumulation by HTRF assay; format: functional, cell-based; conditions: cos-7
Procedure, shortened: as §1, with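 “HTRF. […]” for “HTRF.”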

[8] = target: 5-hydroxytryptamine receptor 6 (Mus musculus, UniProt Q9R1C8, W283A); experiment: Antagonist activity at mouse 5HT6 receptor W6.48A mutant expressed in COS7 cells assessed as inhibition of serotonin-induced cAMP accumulation by HTRF assay; format: functional, cell-based, COS-7
Procedure, shortened: as §1, with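 “HTRF. […]” for “HTRF.”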

[9] = target: 5-hydroxytryptamine receptor 6 (Mus musculus, UniProt Q9R1C8); experiment: Antagonist activity at mouse wild type 5HT6 receptor expressed in COS7 cells assessed as inhibition of serotonin-induced cAMP accumulation by HTRF assay; format: functional, cell-based, COS-7; procedure, shortened: as §1
5-hydroxytryptamine receptor 6 (Mus musculus, UniProt Q9R1C8), sequence (Q9R1C8 whole entry): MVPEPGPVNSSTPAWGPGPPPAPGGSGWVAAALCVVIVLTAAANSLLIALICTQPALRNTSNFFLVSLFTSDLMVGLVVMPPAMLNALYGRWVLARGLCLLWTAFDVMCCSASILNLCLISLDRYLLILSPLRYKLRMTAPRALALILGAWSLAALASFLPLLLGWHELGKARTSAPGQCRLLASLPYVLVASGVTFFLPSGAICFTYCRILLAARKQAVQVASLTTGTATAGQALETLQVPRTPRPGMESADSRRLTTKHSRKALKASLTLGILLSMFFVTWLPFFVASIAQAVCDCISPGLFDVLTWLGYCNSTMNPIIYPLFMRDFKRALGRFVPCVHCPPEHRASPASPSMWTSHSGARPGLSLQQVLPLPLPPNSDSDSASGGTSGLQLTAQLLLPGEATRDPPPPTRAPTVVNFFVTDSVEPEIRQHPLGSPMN

T1 sequence (P50406 whole entry): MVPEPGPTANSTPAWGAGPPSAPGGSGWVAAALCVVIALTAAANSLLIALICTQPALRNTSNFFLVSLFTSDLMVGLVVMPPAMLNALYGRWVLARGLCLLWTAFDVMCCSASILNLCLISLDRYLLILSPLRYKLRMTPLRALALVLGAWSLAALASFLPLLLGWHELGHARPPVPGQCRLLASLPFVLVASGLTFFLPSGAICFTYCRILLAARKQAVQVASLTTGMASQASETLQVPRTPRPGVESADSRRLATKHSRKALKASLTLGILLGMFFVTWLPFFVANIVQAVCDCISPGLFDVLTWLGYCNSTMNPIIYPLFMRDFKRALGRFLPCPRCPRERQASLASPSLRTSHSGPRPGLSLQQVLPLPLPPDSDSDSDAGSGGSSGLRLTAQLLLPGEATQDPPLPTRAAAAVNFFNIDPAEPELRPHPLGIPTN
5-hydroxytryptamine receptor 7, sequence (P34969 whole entry): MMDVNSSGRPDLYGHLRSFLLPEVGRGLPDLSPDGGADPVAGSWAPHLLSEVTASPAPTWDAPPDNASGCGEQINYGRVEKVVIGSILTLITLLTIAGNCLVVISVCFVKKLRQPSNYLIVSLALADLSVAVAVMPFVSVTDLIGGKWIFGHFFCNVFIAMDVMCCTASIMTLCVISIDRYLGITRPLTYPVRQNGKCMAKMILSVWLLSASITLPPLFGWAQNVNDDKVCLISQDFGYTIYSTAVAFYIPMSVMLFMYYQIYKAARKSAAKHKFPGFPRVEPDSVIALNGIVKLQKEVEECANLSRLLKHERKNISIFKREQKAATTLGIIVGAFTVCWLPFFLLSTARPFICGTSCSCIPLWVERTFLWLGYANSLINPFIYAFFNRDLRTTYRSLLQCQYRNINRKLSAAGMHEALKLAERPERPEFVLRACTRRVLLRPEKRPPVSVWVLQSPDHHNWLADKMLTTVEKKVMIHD
5-hydroxytryptamine receptor 6 (Mus musculus, UniProt Q9R1C8, F287A), sequence (Q9R1C8 whole entry F287A): as the sequence (Q9R1C8 whole entry) above, with F287A counted along it
5-hydroxytryptamine receptor 6 (Mus musculus, UniProt Q9R1C8, W283A), sequence (Q9R1C8 whole entry W283A): as the sequence (Q9R1C8 whole entry) above, with W283A counted along it
5-hydroxytryptamine receptor 6 (Mus musculus, UniProt Q9R1C8, C110A), sequence (Q9R1C8 whole entry C110A): as the sequence (Q9R1C8 whole entry) above, with C110A counted along it

| pKi [1] | pKi [2] | SMILES | further results |
| --- | --- | --- | --- |
| < 6.30 | < 6.00 | c1ccc2c(Cc3nc4ccc(N5CCNCC5)cc4[nH]3)cccc2c1 |  |
| < 6.30 | < 6.00 | CN1CCN(c2ccc3[nH]c(Cc4ccc5ccccc5c4)nc3c2)CC1 |  |
| < 6.30 | < 6.00 | CN1CCN(c2ccc3[nH]c(C(=O)c4cccc5ccccc45)nc3c2)CC1 |  |
| < 6.30 | < 6.00 | O=C(c1ccc2ccccc2c1)c1nc2cc(N3CCNCC3)ccc2[nH]1 |  |
| < 6.30 | < 6.00 | CN1CCN(c2ccc3[nH]c(Cc4cccc5ccccc45)nc3c2)CC1 |  |
| < 6.30 | < 6.00 | c1ccc2cc(Cc3nc4ccc(N5CCNCC5)cc4[nH]3)ccc2c1 |  |
| < 6.30 | 7.44 | CN1CCN(c2cccc3[nH]c(Cc4cccc5ccccc45)nc23)CC1 | Activity [3]: inactive; pKi [4]: 7.57 |
| < 6.30 | < 6.00 | CN1CCN(c2ccc3[nH]c(C(=O)c4ccc5ccccc5c4)nc3c2)CC1 |  |
| < 6.30 | 7.89 | O=C(c1nc2c(N3CCNCC3)cccc2[nH]1)c1cccc2ccccc12 | Activity [3]: inactive; pKi [4]: 7.82 |

Second part, the compound before the results:

| SMILES | pKi [1] | pKi [2] | further results |
| --- | --- | --- | --- |
| CN1CCN(c2ccc3[nH]c(Cc4ccccc4)nc3c2)CC1 | < 6.30 | < 6.00 |  |
| c1ccc(Cc2nc3c(N4CCNCC4)cccc3[nH]2)cc1 | < 6.30 | 7.24 | Activity [3]: inactive; pKi [4]: 7.51 |
| CN1CCN(c2cccc3[nH]c(C(=O)c4ccc5ccccc5c4)nc23)CC1 | < 6.30 | < 6.00 |  |
| CN1CCN(c2cccc3[nH]cnc23)CC1 |  | < 6.00 |  |
| CN1CCN(c2ccc3[nH]c(C(=O)c4ccccc4)nc3c2)CC1 | < 6.30 | < 6.00 |  |
| O=C(c1ccccc1)c1nc2c(N3CCNCC3)cccc2[nH]1 | < 6.30 | < 6.00 |  |
| COc1ccc(NS(=O)(=O)c2ccc(I)cc2)cc1N1CCN(C)CC1 |  |  | pKi [5]: 6.94; pKi [6]: 7.27; pKi [7]: 7.57; pKi [8]: 9.49; pKi [9]: 9.12 |
| CN1CCN(c2cccc3[nH]c(C(=O)c4cccc5ccccc45)nc23)CC1 | < 6.30 |  |  |
| CN1CCN(c2cccc3[nH]c(C(=O)c4ccccc4)nc23)CC1 | < 6.30 | < 6.00 |  |
| CN1CCN(c2cccc3[nH]c(Cc4ccccc4)nc23)CC1 | < 6.30 | 7.18 | Activity [3]: inactive; pKi [4]: 7.80 |
| c1ccc(Cc2nc3cc(N4CCNCC4)ccc3[nH]2)cc1 | < 6.30 | < 6.00 |  |
| c1ccc2c(Cc3nc4c(N5CCNCC5)cccc4[nH]3)cccc2c1 | < 6.30 | 7.80 | Activity [3]: inactive; pKi [4]: 7.80 |
